# Positions count from the first letter of the chain named. The source made the active and inactive calls. No cut-off for these calls is given here.
# Assays:
# Histone deacetylase 3 = Histone deacetylase 3 (Homo sapiens, UniProt O15379); assay: Inhibition of human recombinant HDAC3 using MAZ1600 as fluorogenic substrate measured every 5 mins by optimized homogenous fluorescence based assay
# [1] = molecular target: T1, Histone deacetylase 8 (Homo sapiens) (UniProt Q9BY41); assay: Binding affinity to human wild type HDAC8 assessed as loss of activity at 2 to 10 uM by Fluor-de-Lys activity assay
# T1 sequence (whole entry): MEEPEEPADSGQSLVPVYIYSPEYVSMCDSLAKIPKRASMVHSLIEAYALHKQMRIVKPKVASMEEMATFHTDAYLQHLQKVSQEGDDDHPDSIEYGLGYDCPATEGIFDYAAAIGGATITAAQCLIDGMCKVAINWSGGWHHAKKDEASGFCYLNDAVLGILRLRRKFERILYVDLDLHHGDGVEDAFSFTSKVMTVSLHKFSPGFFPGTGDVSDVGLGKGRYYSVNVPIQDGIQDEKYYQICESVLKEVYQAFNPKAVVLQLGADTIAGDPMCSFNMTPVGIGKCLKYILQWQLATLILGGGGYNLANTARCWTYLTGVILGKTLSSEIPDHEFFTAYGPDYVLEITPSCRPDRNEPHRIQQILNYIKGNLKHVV
# [2] = tested on: T2, Histone deacetylase 8 (Homo sapiens), Q9BY41 [C153A]; assay: Binding affinity to human HDAC8 C153A mutant assessed as loss of activity at 2 to 10 uM by Fluor-de-Lys activity assay
# T2 sequence (whole entry): T1 sequence (whole entry) with C153A
# Method in brief: (§1)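 Same as the wild-type method, but using the C153A HDAC8 mutant at 2 μM to start the reaction. Zn2+-reconstituted enzyme; 150 μM Fluor-de-Lys substrate with inhibitor at 30 °C, pH 8.0. Time-point aliquots quenched with trypsin/TSA. Product/substrate fluorescence ratio (ex 340, em 450/380 nm) gives progress curves.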
# [3] = molecular target: T3, Protein deacetylase HDAC6 (Homo sapiens, UniProt Q9UBN7); assay: Inhibition of human recombinant HDAC6 using MAZ1600 as fluorogenic substrate measured every 5 mins by optimized homogenous fluorescence based assay
# T3 sequence (Q9UBN7 whole entry): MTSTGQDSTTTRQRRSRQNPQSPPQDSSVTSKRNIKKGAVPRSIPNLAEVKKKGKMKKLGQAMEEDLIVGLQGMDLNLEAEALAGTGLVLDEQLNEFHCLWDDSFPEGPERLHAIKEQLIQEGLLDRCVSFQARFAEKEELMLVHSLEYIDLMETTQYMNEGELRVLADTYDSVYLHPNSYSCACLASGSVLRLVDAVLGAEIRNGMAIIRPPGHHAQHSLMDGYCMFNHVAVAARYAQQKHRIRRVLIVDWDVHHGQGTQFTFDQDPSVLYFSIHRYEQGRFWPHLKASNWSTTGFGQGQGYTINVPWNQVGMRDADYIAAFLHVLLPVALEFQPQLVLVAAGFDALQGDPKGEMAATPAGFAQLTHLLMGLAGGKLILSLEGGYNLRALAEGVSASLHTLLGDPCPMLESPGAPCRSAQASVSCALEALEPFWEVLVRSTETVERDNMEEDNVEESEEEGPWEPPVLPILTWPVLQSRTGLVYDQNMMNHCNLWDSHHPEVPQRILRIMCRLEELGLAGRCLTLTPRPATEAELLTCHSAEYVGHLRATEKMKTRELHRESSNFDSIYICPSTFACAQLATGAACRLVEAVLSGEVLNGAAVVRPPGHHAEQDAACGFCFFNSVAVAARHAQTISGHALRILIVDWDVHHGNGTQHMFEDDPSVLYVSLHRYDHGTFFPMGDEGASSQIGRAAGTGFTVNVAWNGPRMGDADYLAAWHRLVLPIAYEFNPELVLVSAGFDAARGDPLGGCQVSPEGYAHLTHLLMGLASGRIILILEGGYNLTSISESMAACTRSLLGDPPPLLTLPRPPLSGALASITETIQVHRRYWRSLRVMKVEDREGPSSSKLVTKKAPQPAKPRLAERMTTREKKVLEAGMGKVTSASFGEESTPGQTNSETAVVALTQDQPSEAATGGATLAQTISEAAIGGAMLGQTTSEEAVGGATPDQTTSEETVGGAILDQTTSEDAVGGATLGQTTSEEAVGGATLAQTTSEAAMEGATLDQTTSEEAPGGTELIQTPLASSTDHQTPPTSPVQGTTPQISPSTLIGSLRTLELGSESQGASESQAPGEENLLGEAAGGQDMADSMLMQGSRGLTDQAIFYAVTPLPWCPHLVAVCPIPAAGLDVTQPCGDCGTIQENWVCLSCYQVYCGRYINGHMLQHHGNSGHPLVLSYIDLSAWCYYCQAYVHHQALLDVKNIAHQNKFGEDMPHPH
# [4] = Cytotoxicity against mouse NIH/3T3 cells assessed as cell proliferation at 50 uM after 70 hrs by MTS assay; format: cell-based; settings: nih3t3, 70 h
# Method in brief: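 NIH/3T3 cells in DMEM + 10% FBS, seeded at 5000 cells/well and allowed to attach for 16 h at 37 °C, 5% CO2. Then exposed to compound for 70 h. MTS reagent added for 2 h, absorbance at 490 nm. Triplicate wells, 2–3 trials.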
# HH [5] = assay: Cytotoxicity against human HH cells assessed as cell proliferation at 50 uM after 70 hrs by MTS assay; format: functional, cell-based
# Method in brief: (§2)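 HH and Jurkat cells in RPMI 1640 + 10% FBS, seeded at 20 000 cells/well. Exposed directly to compound (0.5–128 μM) for 70 h. MTS reagent added for 4 h at 37 °C, absorbance at 490 nm. Each concentration run in triplicate, 2–3 trials.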
# [6] = Prodrug activation assessed as GSH reactivity in HEPES buffer at pH 7.4 by LC-MS analysis
# Method in brief: (§3)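 Compound incubated with GSH (2 mM, 2 equiv) in 50 mM HEPES, pH 7.4, for 2 h at 37 °C. Products resolved by analytical HPLC, with peak identities assigned by LC-MS from retention times.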
# Histone deacetylase 8 [7] = molecular target: T4, Histone deacetylase 8 (Homo sapiens, UniProt Q9BY41); assay: Inhibition of human recombinant HDAC8 using MAZ1675 as fluorogenic substrate measured every 5 mins by optimized homogenous fluorescence based assay
# T4 sequence (Q9BY41 whole entry): T1 sequence (whole entry)
# Jurkat [8] = assay: Cytotoxicity against human Jurkat cells assessed as cell proliferation at 50 uM after 70 hrs by MTS assay; format: functional, cell-based; method in brief: as §2
# Histone deacetylase 1 = Histone deacetylase 1 (Homo sapiens, UniProt Q13547); assay: Inhibition of human recombinant HDAC1 using MAZ1600 as fluorogenic substrate measured every 5 mins by optimized homogenous fluorescence based assay
# Histone deacetylase 2 = Histone deacetylase 2 (Homo sapiens, UniProt Q92769); assay: Inhibition of human recombinant HDAC2 using MAZ1600 as fluorogenic substrate measured every 5 mins by optimized homogenous fluorescence based assay
# [9] = Stability of the compound assessed as trypsin (unknown origin)-mediated drug degradation measured as compound remaining after 2 hrs by biochemical assay; format: ADME; settings: human, read-out: Stability
# [10] = molecular target: T1, Histone deacetylase 8 (Homo sapiens)
# [11] = Retention time of the compound in HEPES buffer at pH 7.4 by LC-MS analysis in presence of GSH; format: physicochemical; method in brief: as §3
# [12] = Aqueous stability in 50 mM HEPES buffer at pH 7.4 by HPLC chromatogram; format: physicochemical
# Method in brief: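 Compound in 50 mM HEPES, pH 7.4, analysed by analytical HPLC right after preparation and again after 24 h at 37 °C, with no thiol present. Stability is read from the parent peak.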
# [13] = Stability in human plasma assessed as compound remaining after 1 hr by HPLC analysis; format: ADME, cell-free; settings: read-out: Stability
# Method in brief: (§4)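 Pooled normal human plasma pre-warmed 2 min at 37 °C, spiked from a 5.0 mM DMSO stock, run in duplicate. Aliquots taken at 0–120 min, quenched with ACN, centrifuged and filtered. Analysed by reverse-phase C18 HPLC; percent parent is peak area relative to the 0 min sample.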
# [14] = molecular target: T5, Histone deacetylase (Homo sapiens) (UniProt Q13547+O15379+Q9UBN7+Q92769+Q9UQL6+Q8WUI4+Q9BY41+Q96DB2+P56524+Q9UKV0+Q969S8); settings: HH, 6 to 20 uM
# Jurkat [15] = assay: Cytotoxicity against human Jurkat cells assessed as cell proliferation after 70 hrs by MTS assay; format: functional, cell-based
# [16] = molecular target: T5, Histone deacetylase (Homo sapiens); settings: Jurkat, 6 to 20 uM
# [17] = tested on: T2, Histone deacetylase 8 (Homo sapiens), Q9BY41 [C153A]; assay: Time-dependent inhibition of human HDAC8 C153A mutant by Fluor-de-Lys activity assay; method in brief: as §1
# Histone deacetylase 8 [18] = molecular target: T4, Histone deacetylase 8; assay: (§5) Reversible-time dependent inhibition of human wild type HDAC8 by Fluor-de-Lys activity assay; settings: read-out: Ki(app)
# [19] = molecular target: T1, Histone deacetylase 8 (Homo sapiens); assay: as §5; settings: TDE = time-dependent effect
# HH [20] = assay: Cytotoxicity against human HH cells assessed as cell proliferation after 70 hrs by MTS assay; format: functional, cell-based
# [21] = molecular target: T1, Histone deacetylase 8 (Homo sapiens); assay: Binding affinity to human wild type HDAC8 assessed as retention time for protein fragment after 60 mins of treatment in presence of trypsin (reference value: 84.5 mins)
# Method in brief: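 Recombinant human WT HDAC8 (1.7 μM) incubated with 12 equiv compound (20 μM) for 60 min at 37 °C. Protein isolated by SDS-PAGE, reduced (DTT, 56 °C) and alkylated (iodoacetamide), trypsin-digested overnight at 37 °C. Peptides separated on C18 with a 5–60% ACN gradient and detected by LC-MS/MS.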
# Jurkat [22] = assay: Effect on alpha-actin level in human Jurkat cells at 6 to 20 uM after 4 hrs by Western blot analysis; format: ADME, cell-based
# Method in brief: (§6)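 Log-phase HH or Jurkat cells at 70% confluence treated 4 h, harvested, lysed in RIPA with protease inhibitors. Protein normalised by BCA, run on 10% SDS-PAGE and blotted to PVDF. Probed with anti-actin–HRP (plus acetylated-tubulin and tubulin antibodies) and detected by chemiluminescence.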
# [23] = Stability in human plasma assessed as compound remaining after 2 hrs by HPLC analysis; format: ADME, cell-free; settings: read-out: Stability; method in brief: as §4
# HH [24] = assay: Effect on alpha-actin level in human HH cells at 6 to 20 uM after 4 hrs by Western blot analysis; format: ADME, cell-based; method in brief: as §6
# [25] = molecular target: T1, Histone deacetylase 8 (Homo sapiens); assay: Binding affinity to human wild type HDAC8 assessed as loss of activity measured with in 0.5 hrs by Fluor-de-Lys activity assay
# [26] = Cytotoxicity against mouse NIH/3T3 cells assessed as cell proliferation after 70 hrs by MTS assay; format: ADME, cell-based; settings: NIH3T3, 70 h
# Albumin = Albumin (Bos taurus, UniProt P02769); assay: Stability of the compound assessed as bovine serum albumin-mediated drug degradation measured as compound remaining after 2 hrs by biochemical assay; format: ADME; settings: cattle, read-out: Stability
# [27] = Retention time of the compound in HEPES buffer treated with SAHA-TAP at pH 7.4 by LC-MS analysis in presence of GSH; format: physicochemical; method in brief: as §3
# Chain of Histone deacetylase 2 (Q92769 whole entry): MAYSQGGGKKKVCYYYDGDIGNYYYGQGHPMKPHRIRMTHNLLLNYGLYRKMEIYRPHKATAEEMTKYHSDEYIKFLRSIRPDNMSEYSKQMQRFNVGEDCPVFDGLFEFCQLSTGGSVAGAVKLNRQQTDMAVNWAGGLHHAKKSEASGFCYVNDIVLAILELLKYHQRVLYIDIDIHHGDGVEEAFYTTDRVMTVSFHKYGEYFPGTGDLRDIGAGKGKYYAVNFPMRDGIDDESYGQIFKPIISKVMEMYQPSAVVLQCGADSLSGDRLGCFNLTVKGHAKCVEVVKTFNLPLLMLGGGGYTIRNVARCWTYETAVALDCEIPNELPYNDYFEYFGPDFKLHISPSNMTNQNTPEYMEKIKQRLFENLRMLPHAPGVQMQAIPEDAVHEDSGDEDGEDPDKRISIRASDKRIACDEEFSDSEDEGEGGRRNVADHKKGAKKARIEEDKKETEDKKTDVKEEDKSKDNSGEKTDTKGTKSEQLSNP
# Chain of Histone deacetylase 3 (O15379 whole entry): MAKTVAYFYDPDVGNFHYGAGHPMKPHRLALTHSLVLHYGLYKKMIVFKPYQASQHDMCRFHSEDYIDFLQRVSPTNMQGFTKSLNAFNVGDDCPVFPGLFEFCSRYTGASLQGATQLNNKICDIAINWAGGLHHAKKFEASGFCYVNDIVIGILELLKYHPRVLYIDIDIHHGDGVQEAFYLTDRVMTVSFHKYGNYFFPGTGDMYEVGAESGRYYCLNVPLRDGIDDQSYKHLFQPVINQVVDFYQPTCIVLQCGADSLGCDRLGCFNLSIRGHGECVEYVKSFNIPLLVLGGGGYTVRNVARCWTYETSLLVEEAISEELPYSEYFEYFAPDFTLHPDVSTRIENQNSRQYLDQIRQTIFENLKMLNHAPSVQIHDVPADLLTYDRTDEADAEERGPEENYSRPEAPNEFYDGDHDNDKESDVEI
# Chain of Histone deacetylase 1 (Q13547 whole entry): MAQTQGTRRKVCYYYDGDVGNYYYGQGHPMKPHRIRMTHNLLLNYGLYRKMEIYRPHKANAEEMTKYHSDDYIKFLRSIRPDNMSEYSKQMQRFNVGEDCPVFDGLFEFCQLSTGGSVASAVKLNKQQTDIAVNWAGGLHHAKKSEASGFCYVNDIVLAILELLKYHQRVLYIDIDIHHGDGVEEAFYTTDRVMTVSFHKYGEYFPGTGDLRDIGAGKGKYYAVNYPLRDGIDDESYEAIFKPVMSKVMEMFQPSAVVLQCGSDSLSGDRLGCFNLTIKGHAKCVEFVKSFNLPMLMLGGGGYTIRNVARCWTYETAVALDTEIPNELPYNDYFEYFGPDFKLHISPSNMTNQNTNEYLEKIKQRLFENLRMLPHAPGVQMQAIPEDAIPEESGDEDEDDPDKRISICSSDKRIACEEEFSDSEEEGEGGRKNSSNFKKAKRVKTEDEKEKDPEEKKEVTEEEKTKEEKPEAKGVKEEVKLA
# Chain of Albumin (P02769 whole entry): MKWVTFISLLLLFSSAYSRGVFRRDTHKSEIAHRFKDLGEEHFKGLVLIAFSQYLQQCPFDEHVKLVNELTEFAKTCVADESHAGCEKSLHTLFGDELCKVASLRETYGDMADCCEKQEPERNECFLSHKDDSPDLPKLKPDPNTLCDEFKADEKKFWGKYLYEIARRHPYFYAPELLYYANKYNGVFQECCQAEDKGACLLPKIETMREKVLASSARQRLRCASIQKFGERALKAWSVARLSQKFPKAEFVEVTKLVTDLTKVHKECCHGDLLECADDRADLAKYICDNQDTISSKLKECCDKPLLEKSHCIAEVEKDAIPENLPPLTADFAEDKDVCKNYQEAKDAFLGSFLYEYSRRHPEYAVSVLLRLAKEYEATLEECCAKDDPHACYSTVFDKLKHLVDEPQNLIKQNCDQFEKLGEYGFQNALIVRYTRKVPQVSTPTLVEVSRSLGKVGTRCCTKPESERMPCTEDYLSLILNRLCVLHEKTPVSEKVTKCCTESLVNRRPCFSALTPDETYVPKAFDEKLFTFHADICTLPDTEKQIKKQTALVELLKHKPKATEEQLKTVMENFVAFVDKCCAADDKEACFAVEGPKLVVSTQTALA
smiles,measurement,setting,value
O=C(CCCCCCC(=O)Nc1ccccc1)NOCc1ccccc1,IC50,Histone deacetylase 3,> 10 µM
same,inhibition,[1],inactive
same,inhibition,[2],inactive
same,IC50,[3],> 10 µM
same,Activity,[4],Non-toxic
same,inhibition,HH [5],inactive
same,Activity,[6],Not Active
same,IC50,Histone deacetylase 8 [7],> 10 µM
same,inhibition,Jurkat [8],inactive
same,IC50,Histone deacetylase 1,> 10 µM
same,IC50,Histone deacetylase 2,> 10 µM
CC1=C(C)C(=O)C(CONC(=O)CCCCCCC(=O)Nc2ccccc2)=C(C)C1=O,IC50,Histone deacetylase 3,0.149 µM
same,remaining at 2 h,[9],> 95%
same,IC50,[3],0.023 µM
same,K1/2,[10],8 µM
same,Retention_time,[11],14.7 min
same,Stability,[12],> 97%
same,remaining at 1 h,[13],72%
same,inhibition,[14],Active
same,EC50,Jurkat [15],6.05 µM
same,inhibition,[16],Active
same,TDI,[17],inactive
same,Ki,Histone deacetylase 8 [18],7 µM
same,inhibition,[19],tde
same,EC50,HH [20],3.38 µM
same,IC50,Histone deacetylase 8 [7],3.84 µM
same,Retention time,[21],88.5 min
same,Activity,Jurkat [22],Non-toxic
same,remaining at 2 h,[23],52%
same,Activity,HH [24],Non-toxic
same,inhibition,[25],Active
same,EC50,[26],9.37 µM
same,IC50,Histone deacetylase 1,0.371 µM
same,IC50,Histone deacetylase 2,0.255 µM
same,remaining at 2 h,Albumin,> 95%
C=C1C(=O)C(C)=C(C)C(=O)C1(C)SC[C@H](NC(=O)CC[C@H](N)C(=O)O)C(=O)NCC(=O)O (stereo partly drawn),Retention_time,[27],10.5 min
O=C(CCCCCCC(=O)Nc1ccccc1)NO [VORINOSTAT],Retention_time,[27],10.7 min
same,remaining at 2 h,[23],55%
